In ChEMBL document CHEMBL1681674, “Synthesis of 3-phenylpyrazolopyrimidine-1,2,3-triazole conjugates and evaluation of their Src kinase inhibitory and anticancer activities” (Bioorg Med Chem Lett, 2011):

Assays:
[1] = target: T1, Proto-oncogene tyrosine-protein kinase Src (Homo sapiens, UniProt P12931); assay: Inhibition of GST-fussed c-SRC after 30 mins
[2] = system: SK-OV-3; assay: Cytotoxicity against c-SRC expressing human SKOV3 cells assessed as inhibition of cell proliferation at 50 uM after 72 hrs relative to control; type: functional; conditions: SK-OV-3, 72 h
Method in brief: (§1)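 Proliferation of SK-Ov-3, MDA-MB-361 and HT-29 cells was measured after 72 h exposure at 50 μM. Growth is expressed as a percentage of the DMSO vehicle control, set at 100%, with no compound. All experiments were run in triplicate.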

[3] = system: HT-29; assay: Cytotoxicity against c-SRC expressing human HT-29 cells assessed as inhibition of cell proliferation at 50 uM after 72 hrs relative to control; type: functional; conditions: HT-29, 72 h; method in brief: as §1
[4] = target: T1, Proto-oncogene tyrosine-protein kinase Src; assay: Inhibition of GST-fussed c-SRC up to 250 uM after 30 mins
Method in brief: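 Src kinase enzyme inhibition was assessed at concentrations up to 250 μM.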

[5] = system: MDA-MB-361; assay: Cytotoxicity against c-SRC expressing human MDA-MB-361 cells assessed as inhibition of cell proliferation at 50 uM after 72 hrs relative to control; type: functional; conditions: MDA-MB-361, 72 h; method in brief: as §1
[6] = system: SK-OV-3; assay: Cellular uptake in c-SRC expressing human SKOV3 cells; type: ADME, cell-based
[7] = system: HT-29; assay: Cellular uptake in c-SRC expressing human HT-29 cells; type: ADME, cell-based
[8] = system: MDA-MB-361; assay: Cellular uptake in c-SRC expressing human MDA-MB-361 cells; type: ADME, cell-based

T1 sequence (P12931 2-536 limits assumed): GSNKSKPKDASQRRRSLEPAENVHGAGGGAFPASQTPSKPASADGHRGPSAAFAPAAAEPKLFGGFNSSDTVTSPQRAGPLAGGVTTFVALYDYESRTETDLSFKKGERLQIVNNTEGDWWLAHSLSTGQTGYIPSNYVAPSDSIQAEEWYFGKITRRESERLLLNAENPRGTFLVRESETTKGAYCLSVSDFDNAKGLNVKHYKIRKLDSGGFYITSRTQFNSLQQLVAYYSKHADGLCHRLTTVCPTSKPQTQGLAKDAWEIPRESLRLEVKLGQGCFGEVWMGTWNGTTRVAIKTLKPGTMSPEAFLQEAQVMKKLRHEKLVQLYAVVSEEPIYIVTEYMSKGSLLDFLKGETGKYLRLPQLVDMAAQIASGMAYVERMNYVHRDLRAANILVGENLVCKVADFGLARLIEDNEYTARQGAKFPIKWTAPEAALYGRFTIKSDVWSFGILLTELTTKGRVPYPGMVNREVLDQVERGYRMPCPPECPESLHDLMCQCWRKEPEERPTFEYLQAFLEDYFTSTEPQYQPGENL

Compound | IC50 [1] [µM] | further results
Cc1ccc(C(=O)Cn2cc(Cn3nc(-c4ccccc4)c4c(N)ncnc43)nn2)cc1 | > 75 | 
Nc1ncnc2c1c(-c1ccccc1)nn2Cc1cn(CC(=O)Nc2ccc(Cl)cc2)nn1 | > 75 | 
COc1ccc(-c2cn(CCn3nc(-c4ccccc4)c4c(N)ncnc43)nn2)cc1 | 17.4 | inhibition at 50 µM [2]: 58%; inhibition at 50 µM [3]: 73%
CCCCc1cn(CCn2nc(-c3ccccc3)c3c(N)ncnc32)nn1 | > 75 | 
Nc1ncnc2c1c(-c1ccccc1)nn2CCn1cc(CCCCl)nn1 |  | inhibition [4]: < 10%; inhibition at 50 µM [3]: 57%
Nc1ncnc2c1c(-c1ccccc1)nn2Cc1cn(CC(=O)c2cccs2)nn1 | > 75 | 
Nc1ncnc2c1c(-c1ccccc1)nn2CCn1cc(Cc2ccccc2)nn1 |  | inhibition [4]: < 10%
Nc1ncnc2c1c(-c1ccccc1)nn2Cc1cn(CC(=O)CCCO)nn1 | 9.1 | 
CCOC(=O)Cn1cc(Cn2nc(-c3ccccc3)c3c(N)ncnc32)nn1 | 12.7 | 
Nc1ncnc2c1c(-c1ccccc1)nn2Cc1cn(CC(=O)CCc2cccc3ccccc23)nn1 |  | inhibition [4]: < 10%; inhibition at 50 µM [2]: 48%
Nc1ncnc2c1c(-c1ccccc1)nn2Cc1cn(CC(=O)c2ccc(Cl)cc2)nn1 | > 75 | 
CC(=O)c1ccc(-c2cn(CCn3nc(-c4ccccc4)c4c(N)ncnc43)nn2)cc1 | > 75 | 
Nc1ncnc2c1c(-c1ccccc1)nn2Cc1cn(CC(=O)c2ccccc2)nn1 | > 75 | 
[N-]=[N+]=NCCn1nc(-c2ccccc2)c2c(N)ncnc21 | 6.2 | 
Nc1ncnc2c1c(-c1ccccc1)nn2Cc1cn(CC(=O)Nc2ccccc2)nn1 | 23.1 | inhibition at 50 µM [5]: 51%
CCCCCCc1cn(CCn2nc(-c3ccccc3)c3c(N)ncnc32)nn1 | 5.6 | Drug uptake [6]: Active; Drug uptake [7]: Active; Drug uptake [8]: Active
Nc1ncnc2c1c(-c1ccccc1)nn2Cc1cn(CC(=O)Nc2ccc(F)cc2)nn1 | 16.4 | 
Nc1ncnc2c1c(-c1ccccc1)nn2CCn1cc(-c2ccc(F)cc2)nn1 | 29.6 | inhibition at 50 µM [5]: 49%
CCCCCCCCCCc1cn(CCn2nc(-c3ccccc3)c3c(N)ncnc32)nn1 | > 75 | 
CCCCCCCc1cn(CCn2nc(-c3ccccc3)c3c(N)ncnc32)nn1 | > 75 | 
